From ChEMBL document CHEMBL2375313, “Synthesis, in vitro antitumor evaluation and DNA-binding study of novel tetrahydroquinolines and some derived tricyclic and tetracyclic ring systems” (Eur J Med Chem, 2013)

Assays:
Type in all cases: functional
[1] = tested on: HOP-92; experiment: Cytotoxicity against human HOP92 cells assessed as growth inhibition at 10 uM after 48 hrs by sulphorhodamine B assay; settings: HOP-92, 48 h, read-out: GI
How it was run: (§1)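 NCI-60 one-dose screen per the NCI Drug Evaluation Branch protocol. Cells given a single 10 µM concentration with 48 h continuous exposure. Growth estimated by sulphorhodamine B protein assay. Result expressed as percentage growth inhibition relative to untreated growth.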

[2] = tested on: NCI-H23; experiment: Cytotoxicity against human NCI-H23 cells assessed as growth inhibition at 10 uM after 48 hrs by sulphorhodamine B assay; settings: NCI-H23, 48 h, read-out: GI; how it was run: as §1
[3] = Cytotoxicity against human EKVX cells assessed as growth inhibition at 10 uM after 48 hrs by sulphorhodamine B assay; settings: read-out: GI; how it was run: as §1
[4] = tested on: A549; experiment: Cytotoxicity against human A549 cells assessed as growth inhibition at 10 uM after 48 hrs by sulphorhodamine B assay; settings: A549, 48 h, read-out: GI; how it was run: as §1
[5] = tested on: NCI/ADR-RES; experiment: Cytotoxicity against human NCI/ADR-RES cells assessed as growth inhibition at 10 uM after 48 hrs by sulphorhodamine B assay; settings: read-out: GI; how it was run: as §1
[6] = tested on: SNB-75; experiment: Cytotoxicity against human SNB75 cells assessed as growth inhibition at 10 uM after 48 hrs by sulphorhodamine B assay; settings: SNB-75, 48 h, read-out: GI; how it was run: as §1
[7] = tested on: U-251; experiment: Cytotoxicity against human U251 cells assessed as growth inhibition at 10 uM after 48 hrs by sulphorhodamine B assay; settings: U-251, 48 h, read-out: GI; how it was run: as §1
[8] = tested on: SNB-19; experiment: Cytotoxicity against human SNB19 cells assessed as growth inhibition at 10 uM after 48 hrs by sulphorhodamine B assay; settings: SNB-19, 48 h, read-out: GI; how it was run: as §1
[9] = tested on: SF-295; experiment: Cytotoxicity against human SF295 cells assessed as growth inhibition at 10 uM after 48 hrs by sulphorhodamine B assay; settings: SF-295, 48 h, read-out: GI; how it was run: as §1
[10] = tested on: DU-145; experiment: Cytotoxicity against human DU145 cells assessed as growth inhibition at 10 uM after 48 hrs by sulphorhodamine B assay; settings: DU-145, 48 h, read-out: GI; how it was run: as §1
[11] = tested on: SF-268; experiment: Cytotoxicity against human SF268 cells assessed as growth inhibition at 10 uM after 48 hrs by sulphorhodamine B assay; settings: SF-268, 48 h, read-out: GI; how it was run: as §1
[12] = tested on: PC-3; experiment: Cytotoxicity against human PC3 cells assessed as growth inhibition at 10 uM after 48 hrs by sulphorhodamine B assay; settings: PC-3, 48 h, read-out: GI; how it was run: as §1
[13] = tested on: UACC-62; experiment: Cytotoxicity against human UACC62 cells assessed as growth inhibition at 10 uM after 48 hrs by sulphorhodamine B assay; settings: UACC-62, 48 h, read-out: GI; how it was run: as §1
[14] = tested on: SK-MEL-2; experiment: Cytotoxicity against human SK-MEL-2 cells assessed as growth inhibition at 10 uM after 48 hrs by sulphorhodamine B assay; settings: SK-MEL-2, 48 h, read-out: GI; how it was run: as §1
[15] = tested on: SK-MEL-5; experiment: Cytotoxicity against human SK-MEL-5 cells assessed as growth inhibition at 10 uM after 48 hrs by sulphorhodamine B assay; settings: SK-MEL-5, 48 h, read-out: GI; how it was run: as §1
[16] = tested on: M14; experiment: Cytotoxicity against human M14 cells assessed as growth inhibition at 10 uM after 48 hrs by sulphorhodamine B assay; settings: M14, 48 h, read-out: GI; how it was run: as §1
[17] = tested on: LOX IMVI; experiment: Cytotoxicity against human LOXIMVI cells assessed as growth inhibition at 10 uM after 48 hrs by sulphorhodamine B assay; settings: read-out: GI; how it was run: as §1
[18] = tested on: UO-31; experiment: Cytotoxicity against human UO31 cells assessed as growth inhibition at 10 uM after 48 hrs by sulphorhodamine B assay; settings: UO-31, 48 h, read-out: GI; how it was run: as §1
[19] = tested on: CAKI-1; experiment: Cytotoxicity against human Caki1 cells assessed as growth inhibition at 10 uM after 48 hrs by sulphorhodamine B assay; settings: CAKI-1, 48 h, read-out: GI; how it was run: as §1
[20] = tested on: RXF 393; experiment: Cytotoxicity against human RXF393 cells assessed as growth inhibition at 10 uM after 48 hrs by sulphorhodamine B assay; settings: RXF 393, 48 h, read-out: GI; how it was run: as §1
[21] = tested on: ACHN; experiment: Cytotoxicity against human ACHN cells assessed as growth inhibition at 10 uM after 48 hrs by sulphorhodamine B assay; settings: read-out: GI; how it was run: as §1
[22] = tested on: SR; experiment: Cytotoxicity against human SR cells assessed as growth inhibition at 10 uM after 48 hrs by sulphorhodamine B assay; settings: read-out: GI; how it was run: as §1
[23] = tested on: A498; experiment: Cytotoxicity against human A498 cells assessed as growth inhibition at 10 uM after 48 hrs by sulphorhodamine B assay; settings: A498, 48 h, read-out: GI; how it was run: as §1
[24] = tested on: RPMI-8226; experiment: Cytotoxicity against human RPMI8226 cells assessed as growth inhibition at 10 uM after 48 hrs by sulphorhodamine B assay; settings: RPMI-8226, 48 h, read-out: GI; how it was run: as §1
[25] = tested on: MOLT-4; experiment: Cytotoxicity against human MOLT4 cells assessed as growth inhibition at 10 uM after 48 hrs by sulphorhodamine B assay; settings: MOLT-4, 48 h, read-out: GI; how it was run: as §1
[26] = tested on: K562; experiment: Cytotoxicity against human K562 cells assessed as growth inhibition at 10 uM after 48 hrs by sulphorhodamine B assay; settings: K562, 48 h, read-out: GI; how it was run: as §1
[27] = tested on: HL-60(TB); experiment: Cytotoxicity against human HL-60(TB) cells assessed as growth inhibition at 10 uM after 48 hrs by sulphorhodamine B assay; settings: HL-60, 48 h, read-out: GI
How it was run: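 NCI-60 one-dose primary screen run to the Drug Evaluation Branch protocol. Cells are exposed to a single 10 µM concentration for 48 h continuously, and growth is read by SRB protein assay. Data are reported as percent growth of treated cells, expressed as % growth inhibition.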

[28] = tested on: SK-OV-3; experiment: Cytotoxicity against human SKOV3 cells assessed as growth inhibition at 10 uM after 48 hrs by sulphorhodamine B assay; settings: SK-OV-3, 48 h, read-out: GI; how it was run: as §1
[29] = tested on: CCRF-CEM; experiment: Cytotoxicity against human CCRF-CEM cells assessed as growth inhibition at 10 uM after 48 hrs by sulphorhodamine B assay; settings: read-out: GI; how it was run: as §1
[30] = tested on: OVCAR-5; experiment: Cytotoxicity against human OVCAR5 cells assessed as growth inhibition at 10 uM after 48 hrs by sulphorhodamine B assay; settings: OVCAR-5, 48 h, read-out: GI; how it was run: as §1
[31] = tested on: OVCAR-4; experiment: Cytotoxicity against human OVCAR4 cells assessed as growth inhibition at 10 uM after 48 hrs by sulphorhodamine B assay; settings: OVCAR-4, 48 h, read-out: GI; how it was run: as §1
[32] = tested on: IGROV-1; experiment: Cytotoxicity against human IGROV1 cells assessed as growth inhibition at 10 uM after 48 hrs by sulphorhodamine B assay; settings: IGROV-1, 48 h, read-out: GI; how it was run: as §1
[33] = tested on: T47D; experiment: Cytotoxicity against human T47D cells assessed as growth inhibition at 10 uM after 48 hrs by sulphorhodamine B assay; settings: read-out: GI; how it was run: as §1
[34] = tested on: Hs-578T; experiment: Cytotoxicity against human Hs578T cells assessed as growth inhibition at 10 uM after 48 hrs by sulphorhodamine B assay; settings: read-out: GI; how it was run: as §1
[35] = tested on: NCI-H522; experiment: Cytotoxicity against human NCI-H522 cells assessed as growth inhibition at 10 uM after 48 hrs by sulphorhodamine B assay; settings: NCI-H522, 48 h, read-out: GI; how it was run: as §1
[36] = tested on: HT-29; experiment: Cytotoxicity against human HT-29 cells assessed as growth inhibition at 10 uM after 48 hrs by sulphorhodamine B assay; settings: HT-29, 48 h, read-out: GI; how it was run: as §1
[37] = tested on: MCF7; experiment: Cytotoxicity against human MCF7 cells assessed as growth inhibition at 10 uM after 48 hrs by sulphorhodamine B assay; settings: MCF7, 48 h, read-out: GI; how it was run: as §1
[38] = tested on: MDA-MB-435; experiment: Cytotoxicity against human MDA-MB-435 cells assessed as growth inhibition at 10 uM after 48 hrs by sulphorhodamine B assay; settings: MDA-MB-435, 48 h, read-out: GI; how it was run: as §1
[39] = tested on: HCT-15; experiment: Cytotoxicity against human HCT15 cells assessed as growth inhibition at 10 uM after 48 hrs by sulphorhodamine B assay; settings: HCT-15, 48 h, read-out: GI; how it was run: as §1
[40] = tested on: MDA-MB-468; experiment: Cytotoxicity against human MDA-MB-468 cells assessed as growth inhibition at 10 uM after 48 hrs by sulphorhodamine B assay; settings: MDA-MB-468, 48 h, read-out: GI; how it was run: as §1
[41] = tested on: HCT-116; experiment: Cytotoxicity against human HCT116 cells assessed as growth inhibition at 10 uM after 48 hrs by sulphorhodamine B assay; settings: HCT-116, 48 h, read-out: GI; how it was run: as §1

SMILES: CC1CCCc2c1nc(NC(=S)NC(=O)c1ccccc1)c(C#N)c2-c1ccc(Cl)cc1 (stereo unspecified)
- inhibition of growth at 10 µM [1]: 38.2%
- inhibition of growth at 10 µM [2]: 10%
- inhibition of growth at 10 µM [3]: 16.7%
- inhibition of growth at 10 µM [4]: 16%
- inhibition of growth at 10 µM [5]: < 10%
- inhibition of growth at 10 µM [6]: 15.7%
- inhibition of growth at 10 µM [7]: 20%
- inhibition of growth at 10 µM [8]: 14.1%
- inhibition of growth at 10 µM [9]: 17.2%
- inhibition of growth at 10 µM [10]: < 10%
- inhibition of growth at 10 µM [11]: < 10%
- inhibition of growth at 10 µM [12]: 20.3%
- inhibition of growth at 10 µM [13]: 25.3%
- inhibition of growth at 10 µM [14]: 10.3%
- inhibition of growth at 10 µM [15]: 17.7%
- inhibition of growth at 10 µM [16]: < 10%
- inhibition of growth at 10 µM [17]: 11.1%
- inhibition of growth at 10 µM [18]: 33.2%
- inhibition of growth at 10 µM [19]: 22.5%
- inhibition of growth at 10 µM [20]: < 10%
- inhibition of growth at 10 µM [21]: 14%
- inhibition of growth at 10 µM [22]: < 10%
- inhibition of growth at 10 µM [23]: 39%
- inhibition of growth at 10 µM [24]: 55%
- inhibition of growth at 10 µM [25]: 31%
- inhibition of growth at 10 µM [26]: 36.3%
- inhibition of growth at 10 µM [27]: 30%
- inhibition of growth at 10 µM [28]: 20%
- inhibition of growth at 10 µM [29]: 27.6%
- inhibition of growth at 10 µM [30]: < 10%
- inhibition of growth at 10 µM [31]: 21.4%
- inhibition of growth at 10 µM [32]: 32%
- inhibition of growth at 10 µM [33]: 38.8%
- inhibition of growth at 10 µM [34]: 13.8%
- inhibition of growth at 10 µM [35]: 27.5%
- inhibition of growth at 10 µM [36]: < 10%
- inhibition of growth at 10 µM [37]: 12.1%
- inhibition of growth at 10 µM [38]: < 10%
- inhibition of growth at 10 µM [39]: 11.6%
- inhibition of growth at 10 µM [40]: 14.5%
- inhibition of growth at 10 µM [41]: 20%
